Assay results of several laboratories.
Compare with care: the assays were run in different laboratories.
Target: Mitogen-activated protein kinase kinase kinase 19 (MAP3K19, Homo sapiens, UniProt Q56UN5)
Sequence (Q56UN5 1-1328, as in one of the studies): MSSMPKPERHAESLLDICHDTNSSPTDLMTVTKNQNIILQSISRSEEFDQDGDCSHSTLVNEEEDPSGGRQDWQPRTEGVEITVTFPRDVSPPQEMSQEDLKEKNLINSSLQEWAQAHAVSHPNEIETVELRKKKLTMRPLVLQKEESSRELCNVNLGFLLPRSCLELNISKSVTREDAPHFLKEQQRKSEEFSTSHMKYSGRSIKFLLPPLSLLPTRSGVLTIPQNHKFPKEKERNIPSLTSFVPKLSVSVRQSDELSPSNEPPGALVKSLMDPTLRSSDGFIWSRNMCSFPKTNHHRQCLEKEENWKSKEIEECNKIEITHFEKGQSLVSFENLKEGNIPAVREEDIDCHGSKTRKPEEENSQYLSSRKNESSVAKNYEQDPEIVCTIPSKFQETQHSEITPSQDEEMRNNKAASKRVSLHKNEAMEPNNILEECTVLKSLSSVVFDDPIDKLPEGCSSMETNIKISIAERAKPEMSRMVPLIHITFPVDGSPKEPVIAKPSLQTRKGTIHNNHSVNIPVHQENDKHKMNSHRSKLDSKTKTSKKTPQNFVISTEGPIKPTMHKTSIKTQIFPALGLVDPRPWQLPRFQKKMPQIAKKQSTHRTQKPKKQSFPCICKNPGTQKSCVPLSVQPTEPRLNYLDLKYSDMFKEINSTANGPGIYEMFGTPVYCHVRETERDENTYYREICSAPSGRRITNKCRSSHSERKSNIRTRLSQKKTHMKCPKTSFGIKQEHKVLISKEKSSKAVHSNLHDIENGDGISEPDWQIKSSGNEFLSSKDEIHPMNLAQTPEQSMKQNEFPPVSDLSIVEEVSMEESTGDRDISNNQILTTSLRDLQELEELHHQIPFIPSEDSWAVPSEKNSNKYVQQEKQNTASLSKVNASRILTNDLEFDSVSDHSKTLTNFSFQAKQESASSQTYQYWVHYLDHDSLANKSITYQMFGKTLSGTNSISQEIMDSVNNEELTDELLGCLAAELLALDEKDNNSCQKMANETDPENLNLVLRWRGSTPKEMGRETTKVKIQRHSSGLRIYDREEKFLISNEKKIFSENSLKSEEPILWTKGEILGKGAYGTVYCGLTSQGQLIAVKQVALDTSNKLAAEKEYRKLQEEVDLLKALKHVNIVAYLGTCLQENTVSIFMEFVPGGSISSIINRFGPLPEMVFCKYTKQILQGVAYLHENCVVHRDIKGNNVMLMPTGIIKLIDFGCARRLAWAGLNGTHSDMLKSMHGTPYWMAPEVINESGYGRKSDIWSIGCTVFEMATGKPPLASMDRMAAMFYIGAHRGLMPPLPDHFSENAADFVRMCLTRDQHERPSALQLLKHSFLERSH

| SMILES | test | conditions | remaining binding [%] |
| --- | --- | --- | --- |
| CN(C)c1nccc(-c2cnc3ncccn23)n1 | binding | 1 µM | 79 |
| CC(=O)N1CCC(c2ccc(C(=O)NC3=NCCN3)cc2C(F)(F)F)CC1 | cell-free assay, competition with immobilised ligand | 1 µM | 100 |
| N[C@H]1CCN(c2nccc(-c3cnn4ncccc34)n2)C1 | binding | 1 µM | 79 |
| Cc1cnc(Nc2ccc(C(=O)N3CCC(N4CCCC4)CC3)cc2)nc1-c1cc2ccccc2s1 | binding, competition with immobilised ligand | 1 µM | 0 |
| COc1ccc2c(c1)O[C@@H](c1ccc(OC)c(OC)c1)C[C@H]2NC(=O)C1(c2ccc3c(c2)OC(F)(F)O3)CC1 | cell-free assay, competition with immobilised ligand | 1 µM | 83 |
| O=C(NCCCN1CCOCC1)c1ccc(Nc2nccc(-c3cc4ccccc4s3)n2)cc1 | binding, competition with immobilised ligand | 1 µM | 0.1 |
| CC(=O)C1=C(C)N(c2cccc(C(F)(F)F)c2)C(=O)N[C@@H]1c1ccc(C#N)nc1 | cell-free assay, competition with immobilised ligand | 1 µM | 93 |
| O=C(c1ccc(Nc2ncc(Cl)c(-c3cc4ccccc4s3)n2)cc1)N1CCC(N2CCCC2)CC1 | binding, competition with immobilised ligand | 1 µM | 0 |
| COc1cnc(Nc2cccc(S(N)(=O)=O)c2)nc1N1CCN(c2ccccc2)CC1 | binding, competition with immobilised ligand | 1 µM | 71 |
| C[C@@H]1CCN(c2nccc(-c3cnn4ncccc34)n2)C1 | binding | 1 µM | 79 |
| Cc1nc(N2CC[C@@H](O)C2)ncc1-c1cc(C(F)(F)F)cc2[nH]ncc12 | binding, competition with immobilised ligand | 1 µM | 67 |
| Nc1ncc2c(n1)-c1c([nH]c3ccc(C#CC4CC4)cc13)CCCC2 | binding, competition with immobilised ligand | 1 µM | 64 |
| O=C(NCC1CCOCC1)c1n[nH]cc1NC(=O)c1c(F)cccc1F | binding, competition with immobilised ligand | 1 µM | 52 |
| Cc1cnn2ncc(-c3ccnc(N(C)C)n3)c2c1 | binding | 1 µM | 75 |
| O=C(NCCCC1CCCCC1)c1ccc(CNC(=O)c2cnn(-c3ccccc3)c2C(F)(F)F)cc1 | cell-free assay, competition with immobilised ligand | 0.1 µM | 89 |
| COc1ncc2cc3ccccc3nc2c1C#N | cell-free assay, competition with immobilised ligand | 5 µM | 81 |
| CN(CCCC(F)(F)F)c1nccc(-c2cnn3ncccc23)n1 | binding | 1 µM | 95 |
| CCN1CCN(Cc2ccc(C(=O)Nc3ccc(C)c(Oc4ccc5c(c4)CC(=O)N5)c3)cc2C(F)(F)F)CC1 | binding, competition with immobilised ligand | 1 µM | 100 |
| CC1CCCN1c1nccc(-c2cnn3ncccc23)n1 (centres unmarked) | binding | 1 µM | 95 |
| CNCc1ccccc1-c1csc([C@H](C)Nc2nc(C)nc3cc(OC)c(OC)cc23)c1 | cell-free assay, competition with immobilised ligand | 1 µM | 78 |
